# Laboratory results published in ChEMBL document CHEMBL1139758, “Second generation of alpha-tocopherol analogs-nitric oxide donors: Synthesis, physicochemical, and biological characterization” (Bioorg Med Chem, 2007).
# Experiments:
# [1] = system: Aorta; test: Vasodilation of noradrenaline-induced contraction of Wistar Kyoto rat thoracic aorta at 20 uM; assay type: functional
# Method in brief: (§1)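 Thoracic aorta rings (4 mm) from heparinized, pentobarbital-anaesthetized (40 mg/kg ip) Wistar Kyoto rats (250–300 g). Compounds added in DMSO to the organ bath once contraction reached a plateau; α-tocopherol, Trolox and vehicle served as controls. Where used, ODQ (1 µM) was added at least 10 min before the compound.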
# [2] = system: Aorta; test: Vasodilation of noradrenaline-induced contraction of Wistar Kyoto rat thoracic aorta at 10 uM; assay type: functional; method in brief: as §1
# [3] = system: THP-1; test: Cytotoxicity against human THP1 cells by MTT assay; assay type: functional, cell-based
# Method in brief: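 Phorbol ester (100 ng/mL)-differentiated THP-1 cells, seeded 1 × 10^5/well in RPMI with fetal serum, attached 48 h at 37 °C in 5% CO2, then exposed 24 h to compounds at 1–500 µM. MTT added to 0.2 mg/mL for 3 h at 37 °C, formazan dissolved in DMSO, A560 read. IC50 is the concentration halving control absorbance; mean of at least three determinations.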
# [4] = system: J774; test: Cytotoxicity against mouse J774 cells by MTT assay; assay type: cell-based
# Method in brief: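 J774.1 macrophages, kept in DMEM with 10% heat-inactivated FCS, seeded 1 × 10^5/well in RPMI with fetal serum and left to attach 48 h (37 °C, 5% CO2). Compounds at 1–500 µM for 24 h. Viability by MTT reduction (0.2 mg/mL, 3 h, 37 °C), formazan in DMSO, A560.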
smiles,measurement,setting,value
CC(=O)Oc1c(C)c(C)c2c(c1C)CCC(C)(C(=O)O)O2 (stereo not given),Activity,[1],0%
Cc1c(C)c2c(c(C)c1OCc1c(S(=O)(=O)c3ccccc3)no[n+]1[O-])CCC(C)(CCCC(C)CCCC(C)CCCC(C)C)O2 (stereo not given),Activity,[2],15%
Cc1c(C)c2c(c(C)c1O)CC[C@@](C)(CCC[C@H](C)CCC[C@H](C)CCCC(C)C)O2 [ALPHA-TOCOPHEROL],IC50,[3],> 500 µM
same,IC50,[4],> 500 µM
CC(=O)Oc1c(C)c(C)c2c(c1C)CCC(C)(CCCC(C)CCCC(C)CCCC(C)C)O2 (stereo not drawn) [alpha-TOCHOPHERYL ACETATE],Activity,[1],0%
